According to ChEMBL document CHEMBL5030505, “Assessment of NR4A Ligands That Directly Bind and Modulate the Orphan Nuclear Receptor Nurr1” (J Med Chem, 2020):
Activity calls are given as the source filed them. The rule behind the calls is not given here.

Legend:
Type in all cases: cell-based
SK-N-BE(2) [1] = experiment: Cytotoxicity against human SKNBE2 cells assessed as reduction in cell viability at 5 to 100 uM incubated for 18 hrs by Cell titer-glo assay; conditions: dose 5-100 µM
Procedure, shortened: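 Cells seeded at 1.5 million per 10-cm dish. Next day they were replated at 10,000 cells/well and rested 4 h. Ligand or vehicle (water, ethanol or DMSO, by ligand) was added in dose-response format in quadruplicate. After 18 h, viability was read by CellTiter-Glo luminescence. Data are mean ± s.e.m., generally representative of 2 independent experiments. One-way ANOVA versus vehicle.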

[2] = biological target: Nuclear receptor subfamily 4 group A member 2 (Homo sapiens) (UniProt P43354); experiment: Modulation of full length human Nurr1 expressed in SK-N-BE(2) cells co-transfected with luciferase reporter plasmid harboring NurRE response element assessed as increase in luciferase activity at 1.95 to 125 uM incubated for 18 hrs by luciferase reporter gene assay; conditions: SKNBE2, filed as modulator, dose 1.95-125 µM
Nuclear receptor subfamily 4 group A member 2 (Homo sapiens), sequence (P43354 whole entry): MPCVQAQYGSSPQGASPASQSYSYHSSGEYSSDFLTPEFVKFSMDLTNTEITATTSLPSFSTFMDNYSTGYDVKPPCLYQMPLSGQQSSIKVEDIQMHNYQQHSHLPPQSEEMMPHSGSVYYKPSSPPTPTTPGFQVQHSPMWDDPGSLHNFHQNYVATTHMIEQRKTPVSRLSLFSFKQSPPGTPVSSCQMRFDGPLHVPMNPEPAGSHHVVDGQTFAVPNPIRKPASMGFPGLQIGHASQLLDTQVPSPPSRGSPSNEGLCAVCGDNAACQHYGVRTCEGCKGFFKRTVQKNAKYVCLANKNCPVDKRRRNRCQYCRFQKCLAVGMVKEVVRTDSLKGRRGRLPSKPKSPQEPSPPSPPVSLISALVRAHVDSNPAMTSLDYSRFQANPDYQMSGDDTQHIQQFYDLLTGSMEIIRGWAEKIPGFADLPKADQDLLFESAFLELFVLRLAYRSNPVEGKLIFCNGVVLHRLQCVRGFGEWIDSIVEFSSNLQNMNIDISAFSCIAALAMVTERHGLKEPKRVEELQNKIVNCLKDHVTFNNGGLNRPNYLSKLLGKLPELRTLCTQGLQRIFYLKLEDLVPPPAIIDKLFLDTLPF
Procedure, shortened: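 Transfection of SK-N-BE(2)-C cells (1:1 EMEM/F12, 10% FBS, 37°C, 5% CO2) used full-length Nurr1 alone (2 μg, no RXRα) with 3xNBRE- or 3xNurRE-luciferase reporter (6 μg) for 18 h. Cells were replated at 10,000/well for 4 h, then exposed to ligand or vehicle in quadruplicate for 18 h. Luminescence was expressed as fold over vehicle, as mean ± s.e.m. (n=4) from 2 independent experiments, one-way ANOVA against vehicle.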

[3] = biological target: Nuclear receptor subfamily 4 group A member 2 (Homo sapiens) (UniProt P43354); experiment: Modulation of full length human Nurr1 expressed in PC12 cells co-transfected with luciferase reporter plasmid harboring NurRE response element assessed as decrease in luciferase activity at 1.95 to 125 uM incubated for 18 hrs by luciferase reporter gene assay; conditions: PC-12, filed as modulator, dose 1.95-125 µM
Procedure, shortened: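 Here PC12 cells (FK-12 medium, 15% horse serum, 2.5% FBS, 37°C, 5% CO2) received full-length Nurr1 (2 μg) without RXRα, plus 3xNBRE- or 3xNurRE-luciferase reporter (6 μg), for 18 h. Cells were replated at 10,000/well for 4 h, then treated with ligand or vehicle in quadruplicate for 18 h. Luciferase luminescence was normalized to vehicle-treated cells. Results are mean ± s.e.m. (n=4) from 2 independent experiments, with one-way ANOVA against vehicle.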

[4] = biological target: Nuclear receptor subfamily 4 group A member 2 (Homo sapiens) (UniProt P43354); experiment: Modulation of full length human Nurr1 expressed in PC12 cells co-transfected with RXRalpha and luciferase reporter plasmid harboring NBRE response element assessed as decrease in luciferase activity at 1.56 to 6.25 uM incubated for 18 by luciferase reporter gene assay; conditions: PC-12, filed as modulator, dose 1.56-6.25 µM, time 18.0 hrs
[5] = biological target: Nuclear receptor subfamily 4 group A member 2 (Homo sapiens) (UniProt P43354); experiment: Modulation of full length human Nurr1 expressed in HEK293T cells co-transfected with RXRalpha and luciferase reporter plasmid harboring NurRE response element assessed as decrease in luciferase activity at 1.56 to 6.25 uM incubated for 18 by luciferase reporter gene assay; conditions: filed as modulator, dose 1.56-6.25 µM, time 18.0 hrs
[6] = biological target: Nuclear receptor subfamily 4 group A member 2 (Homo sapiens) (UniProt P43354); experiment: Modulation of full length human Nurr1 expressed in PC12 cells co-transfected with luciferase reporter plasmid harboring NurRE response element assessed as increase in luciferase activity at 1.56 to 6.25 uM incubated for 18 by luciferase reporter gene assay; conditions: PC-12, filed as modulator, dose 1.56-6.25 µM, time 18.0 hrs
Procedure, shortened: (§1)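 Cells transfected (Lipofectamine 2000, 18 h) with full-length Nurr1 expression plasmid (2 μg) and 3xNBRE- or 3xNurRE-luciferase reporter (6 μg), no internal control normalisation; replated 10,000 cells/well, 4 h; ligand or vehicle in quadruplicate for 18 h; Britelite Plus luminescence as fold change over vehicle. Mean ± s.e.m. (n=4); one-way ANOVA versus vehicle.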

HEK293T = experiment: Modulation of Gal4-fused VP16 expressed in HEK293T cells co-transfected with UAS repoter gene assessed as decrease in luciferase activity at 1.56 to 6.25 uM incubated for 18 hrs by luciferase reporter gene assay; conditions: Human alphaherpesvirus 2, filed as modulator, dose 1.56-6.25 µM
Procedure, shortened: (§2)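 Constitutive control: cells transfected (Lipofectamine 2000) with Gal4-VP16 expression plasmid (2 μg) plus 5xUAS-luciferase reporter (2 μg), 18 h; replated 10,000 cells/well, 4 h; ligand or vehicle in quadruplicate for 18 h; luciferase read by Britelite Plus; signal as fold change over vehicle-treated cells. Mean ± s.e.m. (n=4); one-way ANOVA versus vehicle.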

PC-12 = experiment: Modulation of Gal4-fused VP16 expressed in PC12 cells co-transfected with UAS repoter gene assessed as decrease in luciferase activity at 1.56 to 6.25 uM incubated for 18 hrs by luciferase reporter gene assay; conditions: Human alphaherpesvirus 2, filed as modulator, dose 1.56-6.25 µM; procedure, shortened: as §2
[7] = biological target: Nuclear receptor subfamily 4 group A member 2 (Homo sapiens) (UniProt P43354); experiment: Modulation of full length human Nurr1 expressed in HEK293T cells co-transfected with RXRalpha and luciferase reporter plasmid harboring NurRE response element assessed as increase in luciferase activity at 1.56 to 6.25 uM incubated for 18 by luciferase reporter gene assay; conditions: filed as modulator, dose 1.56-6.25 µM, time 18.0 hrs
[8] = biological target: Nuclear receptor subfamily 4 group A member 2 (Homo sapiens) (UniProt P43354); experiment: Modulation of full length human Nurr1 expressed in SKNBE(2) cells co-transfected with luciferase reporter plasmid harboring NBRE response element assessed as decrease in luciferase activity at 1.56 to 6.25 uM incubated for 18 by luciferase reporter gene assay; conditions: SKNBE2, filed as modulator, dose 1.56-6.25 µM, time 18.0 hrs; procedure, shortened: as §1
[9] = biological target: Nuclear receptor subfamily 4 group A member 2 (Homo sapiens) (UniProt P43354); experiment: Modulation of full length human Nurr1 expressed in HEK293T cells co-transfected with luciferase reporter plasmid harboring NBRE response element assessed as decrease in luciferase activity at 1.56 to 6.25 uM incubated for 18 by luciferase reporter gene assay; conditions: filed as modulator, dose 1.56-6.25 µM, time 18.0 hrs; procedure, shortened: as §1
[10] = biological target: Nuclear receptor subfamily 4 group A member 2 (Homo sapiens) (UniProt P43354); experiment: Modulation of full length human Nurr1 expressed in HEK293T cells co-transfected with luciferase reporter plasmid harboring NBRE response element assessed as increase in luciferase activity at 1.56 to 6.25 uM incubated for 18 by luciferase reporter gene assay; conditions: filed as modulator, dose 1.56-6.25 µM, time 18.0 hrs; procedure, shortened: as §1
[11] = biological target: Nuclear receptor subfamily 4 group A member 2 (Homo sapiens) (UniProt P43354); experiment: Modulation of full length human Nurr1 expressed in HEK293T cells co-transfected with RXRalpha and luciferase reporter plasmid harboring NBRE response element assessed as decrease in luciferase activity at 1.56 to 6.25 uM incubated for 18 by luciferase reporter gene assay; conditions: filed as modulator, dose 1.56-6.25 µM, time 18.0 hrs
SK-N-BE(2) [12] = experiment: Cytotoxicity against human SKNBE(2) cells assessed as reduction in cell viability at 1.56 to 6.25 microM incubated for 18 hrs by Cell titer-glo assay; conditions: dose 1.56-6.25 µM
Procedure, shortened: (§3)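 Cells seeded 1.5 million per 10-cm dish; next day replated at 10,000 cells/well in 384-well format, 4 h, then ligand or vehicle (water, ethanol or DMSO by ligand) added in quadruplicate for 18 h; viability read by CellTiter-Glo luminescence. Mean ± s.e.m. (n=4), generally 2 independent experiments; one-way ANOVA versus vehicle.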

HEK-293T = experiment: Cytotoxicity against human HEK293T cells assessed as reduction in cell viability at 1.56 to 6.25 microM incubated for 18 hrs by Cell titer-glo assay; conditions: dose 1.56-6.25 µM; procedure, shortened: as §3

## CCCCCCCC(=O)c1c(O)cc(O)cc1CC(=O)OCC [CYTOSPORONE B]
SK-N-BE(2) [1]
  Activity: Toxic

## CCN(CC)Cc1cc(Nc2ccnc3cc(Cl)ccc23)ccc1O [AMODIAQUINE]
[2]
  Activity: Active
[3]
  Activity: Active

## CCN(CC)CCCC(C)Nc1ccnc2cc(Cl)ccc12 (configuration not stated) [CHLOROQUINE]
[2]
  Activity: Active
[3]
  Activity: Active

## CC1=C(O)C(=O)C=C2C1=CC=C1[C@@]2(C)CC[C@@]2(C)[C@@H]3C[C@](C)(C(=O)O)CC[C@]3(C)CC[C@]12C [CELASTROL]
[4]
  Activity: Active
[5]
  Activity: Active
[6]
  Activity: Active
HEK293T
  Activity: Active
PC-12
  Activity: Active
[7]
  Activity: Active
[8]
  Activity: Active
[9]
  Activity: Active
[10]
  Activity: Active
[11]
  Activity: Active
SK-N-BE(2) [12]
  Activity: Toxic
HEK-293T
  Activity: Toxic
